From ChEMBL document CHEMBL3396970, “Synthesis and biological evaluation of novel 2,3-disubstituted quinoxaline derivatives as antileishmanial and antitrypanosomal agents” (Eur J Med Chem, 2015)
pEC50, pIC50: −log10 of the molar value.

How the values were obtained:
Trypanosoma cruzi [1] = test: Antitrypanosomal activity against epimastigote stage of Trypanosoma cruzi Y after 96 hrs by hemocytometry; format: functional, organism-based
Summary of the method: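 Log-phase parasites (promastigotes 3-day, Warren's medium + 10% FBS, 25°C; epimastigotes 4-day, LIT + 10% FBS, 28°C) seeded at 1 × 10^6 cells/mL with compound (0.1-100 µM; DMSO ≤1%). Promastigotes read at 72 h, epimastigotes at 96 h, by hemocytometer counting. IC50 by nonlinear regression.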

Leishmania amazonensis [2] = test: Antileishmanial activity against promastigote stage of Leishmania amazonensis WHOM/BR/75/JOSEFA after 72 hrs by hemocytometry; format: functional, organism-based
[3] = Selectivity ratio of CC50 to IC50 for promastigote stage of Leishmania amazonensis WHOM/BR/75/JOSEFA; design: reference not given here
[4] = Selectivity ratio of CC50 for mouse J774A1 cells to IC50 for promastigote stage of Leishmania amazonensis WHOM/BR/75/JOSEFA; format: ADME, cell-based, J774.A1; conditions: read-out: Ratio CC50/IC50
[5] = Selectivity ratio of CC50 for monkey LLC-MK2 cells to IC50 for amastigote stage of Trypanosoma cruzi Y; format: ADME, cell-based; conditions: read-out: Ratio CC50/IC50
Leishmania amazonensis [6] = test: Antileishmanial activity against amastigote stage of Leishmania amazonensis WHOM/BR/75/JOSEFA infected in BALB/c mouse peritoneal macrophages after 72 hrs by Geimsa staining-based light microscopy; format: functional, organism-based
[7] = Selectivity ratio of CC50 for BALB/c mouse peritoneal macrophages to IC50 for amastigote stage of Leishmania amazonensis WHOM/BR/75/JOSEFA
[8] = Selectivity ratio of CC50 for monkey LLC-MK2 cells to IC50 for epimastigote stage of epimastigote stage of Trypanosoma cruzi Y
[9] = Selectivity ratio of CC50 for monkey LLC-MK2 cells to EC50 for trypomastigote stage of Trypanosoma cruzi Y; format: ADME, cell-based; conditions: read-out: Ratio CC50/EC50
[10] = Selectivity ratio of CC50 for monkey LLC-MK2 cells to IC50 for epimastigote stage of epimastigote stage of Trypanosoma cruzi Y; format: ADME, cell-based; conditions: read-out: Ratio CC50/IC50
Trypanosoma cruzi [11] = test: Antitrypanosomal activity against amastigote stage of Trypanosoma cruzi Y infected in monkey LLC-MK2 cells after 96 hrs by Geimsa staining-based light microscopy; format: functional, organism-based; conditions: LLC-MK2, 96 h
Summary of the method: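 LLCMK2 monolayers (2.5 x 10^5 cells/mL, 24 h, 37 °C, 5% CO2) infected with trypomastigotes at 10 per host cell for 24 h, washed, treated with compound (0.1 to 50 μM) 96 h. Methanol-fixed, Giemsa-stained, 200 cells counted; survival index (% infected × amastigotes/cell); IC50 by nonlinear regression.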

Trypanosoma cruzi [12] = test: Antitrypanosomal activity against trypomastigote stage of Trypanosoma cruzi Y infected in monkey LLC-MK2 cells after 96 hrs by Pizzi-Brener method; format: functional, organism-based
Trypanosoma cruzi [13] = test: Antitrypanosomal activity against trypomastigote stage of Trypanosoma cruzi Y infected in monkey LLC-MK2 cells after 24 hrs by Pizzi-Brener method; format: functional, organism-based; conditions: LLC-MK2, 24 h
Summary of the method: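 Trypomastigotes harvested from infected LLCMK2 culture supernatant, 1 × 10^7 cells/mL with compound (0.1-50 µM), 24 h at 37°C, 5% CO2. Viability by motility (Pizzi–Brener); EC50 by nonlinear regression.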

Trypanosoma cruzi [14] = test: Antitrypanosomal activity against amastigote stage of Trypanosoma cruzi

pIC50 (Trypanosoma cruzi [1]) | pIC50 (Leishmania amazonensis [2]) | pIC50 (Leishmania amazonensis [6]) | pIC50 (Trypanosoma cruzi [11]) | pEC50 (Trypanosoma cruzi [12]) | SMILES | selectivity ratio [3] | selectivity ratio [4] | selectivity ratio [5] | Ratio CC50/IC50 [7] | selectivity ratio [8] | selectivity ratio [9] | selectivity ratio [10] | pEC50 (Trypanosoma cruzi [13]) | pIC50 (Trypanosoma cruzi [14])
5.44 | 5.60 | 4.89 | 4.84 | 4.41 | CCCCNc1nc2ccc(OC)cc2nc1S(C)(=O)=O | 17.1 | 17.1 | 27.3 | 3.3 | 108 | 10 | 108 | – | –
5.54 | 5.54 | 4.76 | 4.39 | 4.45 | COc1ccc2nc(NCCO)c(S(C)(=O)=O)nc2c1 | 13.3 | 13.3 | 1.8 | 2.2 | 25.2 | 2 | 25.2 | – | –
5.60 | 5.60 | 5.14 | 5.03 | 4.60 | COc1ccc2nc(NC3CCCCC3)c([S+](C)[O-])nc2c1 (centres undefined) | 8 | 8 | 19.5 | 2.8 | 72.8 | 7.1 | 72.8 | – | –

SMILES | pIC50 (Trypanosoma cruzi [1]) | pIC50 (Leishmania amazonensis [2]) | pIC50 (Leishmania amazonensis [6]) | pIC50 (Trypanosoma cruzi [11]) | pEC50 (Trypanosoma cruzi [12]) | selectivity ratio [3] | selectivity ratio [4] | selectivity ratio [5] | Ratio CC50/IC50 [7] | selectivity ratio [8] | selectivity ratio [9] | selectivity ratio [10] | pEC50 (Trypanosoma cruzi [13]) | pIC50 (Trypanosoma cruzi [14])
O=C(Cn1ccnc1[N+](=O)[O-])NCc1ccccc1 [BENZNIDAZOLE] | 5.09 | – | – | – | – | – | – | – | – | – | – | – | 5.47 | 4.58
